Reference: ChEMBL document CHEMBL1629439, “High-throughput identification of antibacterials against methicillin-resistant Staphylococcus aureus (MRSA) and the transglycosylase” (Bioorg Med Chem, 2010)
≈ marks a conversion by molar mass, not a printed value.

Tests used:
Staphylococcus aureus [1] = test: Antimicrobial activity against oxacillin- and methicillin-resistant Staphylococcus aureus isolate Sa-OXA-R2 after 18 to 24 hrs by alamar blue assay; assay type: functional
Summary of the method: (§1)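 Broth microdilution per NCCLS standard, Mueller-Hinton broth, 8-point twofold dilutions; exponentially growing cells at 5 10^5 cells/ml with compound, 18–24 h at 37 C; 20% Alamar blue added, fluorescence read; MIC90 taken as lowest concentration preventing at least 90% growth.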

Bacillus subtilis = test: Antimicrobial activity against Bacillus subtilis ATCC 23857 after 18 to 24 hrs by alamar blue assay; assay type: functional
Summary of the method: (§2)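 Broth microdilution per NCCLS in Mueller-Hinton broth, 8-point twofold dilutions, 384-well format. Exponential-phase cells at 5 × 10^5 cells/ml incubated with compound 18–24 h at 37 °C, then 20% Alamar blue added and fluorescence read. MIC90 taken as the lowest concentration preventing at least 90% bacterial growth.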

Escherichia coli = test: Antimicrobial activity against Escherichia coli ATCC […] after 18 to 24 hrs by alamar blue assay; assay type: functional; conditions: Escherichia coli; read-out: MIC; summary of the method: as §2
Pseudomonas aeruginosa = test: Antimicrobial activity against Pseudomonas aeruginosa ATCC 25619 after 18 to 24 hrs by alamar blue assay; assay type: functional; conditions: Pseudomonas aeruginosa, ATCC 25619; read-out: MIC; summary of the method: as §2
Acinetobacter baumannii = test: Antimicrobial activity against Acinetobacter baumannii ATCC 49139 after 18 to 24 hrs by alamar blue assay; assay type: functional; conditions: Acinetobacter baumannii, ATCC 49139; read-out: MIC; summary of the method: as §2
[2] = system: Stenotrophomonas maltophilia; test: Antimicrobial activity against Stenotrophomonas maltophilia ATCC 13637 after 18 to 24 hrs by alamar blue assay; assay type: functional; conditions: Stenotrophomonas maltophilia, ATCC 13637; read-out: MIC; summary of the method: as §2
Serratia marcescens = test: Antimicrobial activity against Serratia marcescens ATCC 14756 after 18 to 24 hrs by alamar blue assay; assay type: functional; conditions: Serratia marcescens, ATCC 14756; read-out: MIC; summary of the method: as §2
[3] = system: Mycolicibacterium smegmatis; test: Antimicrobial activity against Mycobacterium smegmatis BCRC 11565 after 18 to 24 hrs by alamar blue assay; assay type: functional; conditions: Mycolicibacterium smegmatis, BCRC 11565; read-out: MIC; summary of the method: as §2
Staphylococcus aureus [4] = test: Antimicrobial activity against methicillin-resistant Staphylococcus aureus isolate NTUH4722 after 18 to 24 hrs by alamar blue assay; assay type: functional; summary of the method: as §1
Staphylococcus aureus [5] = test: Antimicrobial activity against methicillin-resistant Staphylococcus aureus ATCC 33592 after 18 to 24 hrs by alamar blue assay; assay type: functional; conditions: Staphylococcus aureus, ATCC 33592; read-out: MIC; summary of the method: as §1
Staphylococcus aureus [6] = test: Antimicrobial activity against Staphylococcus aureus ATCC 29213 after 18 to 24 hrs by alamar blue assay

Structure (SMILES)	MIC (Staphylococcus aureus [1]) [µg/mL]	MIC (Bacillus subtilis) [µg/mL]	MIC (Escherichia coli) [µg/mL]	MIC (Pseudomonas aeruginosa) [µg/mL]	MIC (Acinetobacter baumannii) [µg/mL]	MIC [2] [µg/mL]	MIC (Serratia marcescens) [µg/mL]	MIC [3] [µg/mL]	MIC (Staphylococcus aureus [4]) [µg/mL]	MIC (Staphylococcus aureus [5]) [µg/mL]	MIC (Staphylococcus aureus [6]) [µg/mL]
O=C(Nc1nnc(-c2cccc(Br)c2)o1)c1ccc(F)cc1	1.5 (≈ 4.14 µM)	0.5 (≈ 1.38 µM)	> 256	> 256	> 256	> 256	> 256	0.5 (≈ 1.38 µM)	1.5 (≈ 4.14 µM)	1.5 (≈ 4.14 µM)	3 (≈ 8.28 µM)
O=C(Nc1cccc2c1C(=O)NC2=O)c1ccc([N+](=O)[O-])o1	2 (≈ 6.64 µM)	0.06 (≈ 0.199 µM)	256 (≈ 850 µM)	128 (≈ 425 µM)	12 (≈ 39.8 µM)	32 (≈ 106 µM)	32 (≈ 106 µM)	0.5 (≈ 1.66 µM)	2 (≈ 6.64 µM)	1 (≈ 3.32 µM)	4 (≈ 13.3 µM)
CNC(=O)c1ccsc1NC(=O)c1ccc([N+](=O)[O-])o1	0.5 (≈ 1.69 µM)	0.06 (≈ 0.203 µM)	256 (≈ 867 µM)	128 (≈ 433 µM)	12 (≈ 40.6 µM)	32 (≈ 108 µM)	32 (≈ 108 µM)	0.5 (≈ 1.69 µM)	0.5 (≈ 1.69 µM)	0.5 (≈ 1.69 µM)	2 (≈ 6.77 µM)
CCOC(=O)c1c(NC(=O)c2ccc([N+](=O)[O-])o2)sc2c1CCN(C(C)=O)C2	1 (≈ 2.45 µM)	0.06 (≈ 0.147 µM)	256 (≈ 628 µM)	128 (≈ 314 µM)	12 (≈ 29.5 µM)	32 (≈ 78.5 µM)	32 (≈ 78.5 µM)	0.5 (≈ 1.23 µM)	1 (≈ 2.45 µM)	4 (≈ 9.82 µM)	1 (≈ 2.45 µM)
O=C(Nc1nnc(-c2ccccc2Cl)o1)c1nc2ccccc2s1	32 (≈ 89.7 µM)	0.5 (≈ 1.4 µM)	> 256	> 256	> 256	> 256	> 256	0.5 (≈ 1.4 µM)	2 (≈ 5.61 µM)	2 (≈ 5.61 µM)	2 (≈ 5.61 µM)
O=C(CCN1C(=O)c2cccc3cccc(c23)C1=O)N1CCN(C/C=C/c2ccccc2)CC1	0.25 (≈ 0.551 µM)	4 (≈ 8.82 µM)	> 256	> 256	> 256	> 256	> 256	4 (≈ 8.82 µM)	4 (≈ 8.82 µM)	1 (≈ 2.2 µM)	0.5 (≈ 1.1 µM)
O=C(Nc1cccc(-c2nc3ncccc3o2)c1)c1ccc([N+](=O)[O-])o1	2 (≈ 5.71 µM)	0.06 (≈ 0.171 µM)	256 (≈ 731 µM)	128 (≈ 365 µM)	12 (≈ 34.3 µM)	32 (≈ 91.4 µM)	32 (≈ 91.4 µM)	0.5 (≈ 1.43 µM)	2 (≈ 5.71 µM)	4 (≈ 11.4 µM)	4 (≈ 11.4 µM)
CC1=CC(NC(=O)C(C)Oc2ccccc2)N(c2nc(C)c(C)c(O)n2)N1 (stereo unspecified)	1 (≈ 2.71 µM)	0.25 (≈ 0.677 µM)	> 256	> 256	> 256	> 256	> 256	0.25 (≈ 0.677 µM)	1 (≈ 2.71 µM)	0.25 (≈ 0.677 µM)	1 (≈ 2.71 µM)
Cc1ccc(-c2coc3c(C)c4oc(=O)c(CCC(=O)O)c(C)c4cc23)cc1	2 (≈ 5.31 µM)	> 64	> 256	> 256	> 256	> 256	> 256	1 (≈ 2.66 µM)	1 (≈ 2.66 µM)	2 (≈ 5.31 µM)	1 (≈ 2.66 µM)
O=C(Nc1nnc(-c2ccccc2Cl)o1)c1cccc(C(F)(F)F)c1	0.5 (≈ 1.36 µM)	0.5 (≈ 1.36 µM)	> 256	> 256	> 256	> 256	> 256	0.5 (≈ 1.36 µM)	2 (≈ 5.44 µM)	0.5 (≈ 1.36 µM)	1 (≈ 2.72 µM)
O=C(Nc1nnc(-c2ccc(Cl)cc2)o1)c1cccc(Cl)c1	0.125 (≈ 0.374 µM)	0.5 (≈ 1.5 µM)	> 256	> 256	> 256	> 256	> 256	0.5 (≈ 1.5 µM)	0.125 (≈ 0.374 µM)	0.25 (≈ 0.748 µM)	0.5 (≈ 1.5 µM)
CCc1ccccc1NS(=O)(=O)c1ccc2c(c1)NC(C)CC(=O)S2 (stereo unspecified)	> 64	< 0.03	> 256	> 256	> 256	> 256	> 256	> 64	4 (≈ 10.6 µM)	8 (≈ 21.2 µM)	2 (≈ 5.31 µM)
CSc1ccccc1-c1nnc(NC(=O)c2nc3ccccc3s2)o1	4 (≈ 10.9 µM)	0.5 (≈ 1.36 µM)	> 256	> 256	> 256	> 256	> 256	0.5 (≈ 1.36 µM)	2 (≈ 5.43 µM)	2 (≈ 5.43 µM)	4 (≈ 10.9 µM)
Cc1c(CC(=O)O)c(=O)oc2c(C)c3occ(-c4ccc(Br)cc4)c3cc12	2 (≈ 4.68 µM)	> 64	> 256	> 256	> 256	> 256	> 256	1 (≈ 2.34 µM)	16 (≈ 37.4 µM)	2 (≈ 4.68 µM)	2 (≈ 4.68 µM)
CCN1C(=O)/C(=C/c2ccc([N+](=O)[O-])o2)SC1=S	0.25 (≈ 0.879 µM)	< 0.03	16 (≈ 56.3 µM)	2 (≈ 7.03 µM)	> 256	> 256	> 256	1 (≈ 3.52 µM)	0.125 (≈ 0.44 µM)	0.5 (≈ 1.76 µM)	0.5 (≈ 1.76 µM)
Cc1ccc(-c2nnc(NC(=O)c3nc4ccccc4s3)o2)c(C)c1	0.25 (≈ 0.713 µM)	0.5 (≈ 1.43 µM)	> 256	> 256	> 256	> 256	> 256	0.5 (≈ 1.43 µM)	0.25 (≈ 0.713 µM)	0.5 (≈ 1.43 µM)	0.5 (≈ 1.43 µM)
O=C(Nc1ccc(Cl)cc1)c1cc(Br)ccc1NS(=O)(=O)c1ccc(Cl)cc1	0.5 (≈ 1 µM)	< 0.03	> 256	> 256	> 256	> 256	> 256	> 64	0.25 (≈ 0.5 µM)	0.25 (≈ 0.5 µM)	0.25 (≈ 0.5 µM)
O=C(Nc1cc(Cl)c(Cl)c(Cl)c1)c1cc(Cl)cc(Cl)c1O	0.125 (≈ 0.324 µM)	< 0.03	8 (≈ 20.8 µM)	16 (≈ 41.5 µM)	16 (≈ 41.5 µM)	16 (≈ 41.5 µM)	16 (≈ 41.5 µM)	0.5 (≈ 1.3 µM)	1 (≈ 2.59 µM)	0.5 (≈ 1.3 µM)	0.125 (≈ 0.324 µM)
Cc1c(CC(=O)N2CCC(C(=O)O)CC2)c(=O)oc2c(C)c3occ(-c4ccc(Cl)cc4)c3cc12	2.5 (≈ 5.06 µM)	> 64	> 256	> 256	> 256	> 256	> 256	1 (≈ 2.02 µM)	2.5 (≈ 5.06 µM)	1.25 (≈ 2.53 µM)	2.5 (≈ 5.06 µM)
Cc1c(CC(=O)N2CCC(C(=O)O)(c3ccccc3)CC2)c(=O)oc2c(C)c3occ(-c4ccc(Cl)cc4)c3cc12	2.5 (≈ 4.39 µM)	> 64	> 256	> 256	> 256	> 256	> 256	1 (≈ 1.75 µM)	2.5 (≈ 4.39 µM)	2.5 (≈ 4.39 µM)	2.5 (≈ 4.39 µM)
O=C(Nc1ccc(Cl)cc1)c1cc(Br)cc(Br)c1O	1 (≈ 2.47 µM)	< 0.03	8 (≈ 19.7 µM)	16 (≈ 39.5 µM)	16 (≈ 39.5 µM)	16 (≈ 39.5 µM)	16 (≈ 39.5 µM)	0.5 (≈ 1.23 µM)	1 (≈ 2.47 µM)	4 (≈ 9.87 µM)	1 (≈ 2.47 µM)
CSc1nc2ccc(NC(=O)c3ccc([N+](=O)[O-])o3)cc2s1	1 (≈ 2.98 µM)	0.06 (≈ 0.179 µM)	256 (≈ 763 µM)	128 (≈ 382 µM)	12 (≈ 35.8 µM)	32 (≈ 95.4 µM)	32 (≈ 95.4 µM)	0.5 (≈ 1.49 µM)	1 (≈ 2.98 µM)	1 (≈ 2.98 µM)	1 (≈ 2.98 µM)
Cc1ccc(NS(=O)(=O)c2ccc3c(c2)NCC(C)C(=O)S3)c(C)c1 (stereo unspecified)	> 64	< 0.03	> 256	> 256	> 256	> 256	> 256	> 64	16 (≈ 42.5 µM)	2 (≈ 5.31 µM)	2 (≈ 5.31 µM)
CCOc1ccccc1N(C)S(=O)(=O)c1ccc2c(c1)NC(=O)C(C)S2 (stereo unspecified)	> 64	< 0.03	> 256	> 256	> 256	> 256	> 256	> 64	8 (≈ 20.4 µM)	8 (≈ 20.4 µM)	4 (≈ 10.2 µM)
O=C1c2cc([N+](=O)[O-])cc3cc([N+](=O)[O-])cc(c23)C(=O)N1c1cccc2ccccc12	0.125 (≈ 0.302 µM)	4 (≈ 9.68 µM)	> 256	> 256	> 256	> 256	> 256	4 (≈ 9.68 µM)	0.125 (≈ 0.302 µM)	2.5 (≈ 6.05 µM)	1.25 (≈ 3.02 µM)
O=C(Nc1nnc(-c2ccc(F)cc2)o1)c1cccc(C(F)(F)F)c1	4 (≈ 11.4 µM)	0.5 (≈ 1.42 µM)	> 256	> 256	> 256	> 256	> 256	0.5 (≈ 1.42 µM)	1 (≈ 2.85 µM)	0.5 (≈ 1.42 µM)	0.5 (≈ 1.42 µM)
